HSF1 inhib = HSF1 inhibition; NIH3T3-HGL HSE-luciferase, MG132-induced, luminescence 8 h; stronger effect = lower value; activity change, negative = inhibition, % at 7.5 µM (by protocol); actives 0.77% (n = 300,000);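 active = more than half of replicate wells show activity change below -50%, luminescence cut by over half; inconclusive = some wells, but at most half, below -50%; inactive = no replicate well below -50%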;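 also: luciferase reports HSF-1 transcriptional activity via heat shock element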
STAT3 activator = STAT3 signaling activation. U3A cells, IL-6 STAT3-luciferase reporter, luminescence; 100% = signal with IL-6 EC80 alone. activation (% of control), % at 5.6 µM. actives 0.91% (n = 190,000). AID 871;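 active = activation above the screen-wide mean of compound activation plus 3 SD, cut at about 130% in these data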
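system = STAT3-luciferase reporter U3A cells | reagent = IL-6 stimulus at 33 ng/mL final | timing = 1 h compound pre-exposure, 6 h IL-6 stimulation, 37 °C | measured by = luminescence | evaluation = % activation versus median of IL-6-stimulated wells | control set = IL-6-only wells as 100% reference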
PERK inh = human PERK inhibition, primary cell-based screen; actives 0.17% (n = 220,000); Q9NZJ5; CHO PERK-DD fusion, SEAP luminescence translation reporter; AID 1416; inhibition, % at 5.6 µM;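 active = inhibition above the mean inhibition of all tested compounds plus 3 SD, set separately per screening campaign, cut at about 2.9% in these data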;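 also: PERK kinase domain activated by AP20187 dimerizer at 100 nM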
AHR activator = activators of human aryl hydrocarbon receptor; P35869; AHR-responsive luciferase reporter cells, luminescence; activation, % at 5 µM; actives 2.5% (n = 320,000); in the data active = activation above about 47%
Hsp70 act = Hsp70 transcriptional activation, primary screen. HeLa Hsp70 promoter luciferase reporter, luminescence; scaled: vehicle 0, proteasome-inhibitor control 100%. AID 1203. actives 0.04% (n = 200,000). activation, % at 10 µM;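 active = activation above the mean across all tested compounds plus 3 SD, cutoff set per campaign, cut at about 5.5% in these data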
PolyA inh = yeast polyadenylation inhibition | S. cerevisiae SKY197-pL101 polyadenylation reporter, beta-gal luminescence; efflux-impaired pdr1/pdr3 knockout yeast; score 100 = 6 SD above DMSO | activity score, % at 12 µM | actives 0.02% (n = 300,000) | AID 1875;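 active = lowest replicate activity score at least 50, where 100 means six control SD above control mean; inconclusive = lowest score under 50 but half or more replicates reach 50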;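 also: yeast exposed to compound for 9 h at 30 °C; higher score means more reporter readthrough which indicates perturbed polyadenylation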
Hits are given with their value. Compounds with a hit are over-represented: about 3.6% of the library has one in this group of screens.

O=C(NNc1nc2ccc(F)cc2s1)c1cccc(F)c1 was read as HSF1 inhib inactive, STAT3 activator inactive, PERK inh inactive, AHR activator inactive, Hsp70 act inactive and PolyA inh inactive.
`O=C(NNC1=C(C(=O)C(F)(F)F)CCC1)c1ccccc1Cl` gave HSF1 inhib inactive, STAT3 activator inactive, PERK inh inactive, AHR activator inactive, Hsp70 act inactive and PolyA inh inactive.
COc1ccc(NC(=O)CCCn2cnc3ccccc3c2=O)c(OC)c1 was read as HSF1 inhib inactive, AHR activator inactive and PolyA inh inactive.
`Cc1ccc(N(CC(=O)NCCSCc2ccco2)S(C)(=O)=O)cc1` gave HSF1 inhib -54.3, STAT3 activator inactive, PERK inh inactive, AHR activator inactive, Hsp70 act inactive and PolyA inh inactive.
Screening CCOC(=O)c1c(C)[nH]c(C(=O)OCC(=O)Nc2ccc(Cl)cn2)c1C returned AHR activator inactive.
For CCC(=O)Nc1ccc(NC(=O)c2oc3ccccc3c2C)cc1 the results were HSF1 inhib inactive, AHR activator inactive and PolyA inh inactive.
`CC1CCN(CC(CS(=O)(=O)c2ccc([N+](=O)[O-])cc2)N2CCC(C)CC2)CC1` (configuration not stated) gave HSF1 inhib inactive, PERK inh inactive, AHR activator inactive and PolyA inh inactive.
`Cc1nc2nc(-c3cccs3)[nH]c2cc1Br` gave HSF1 inhib inactive, AHR activator 58 and PolyA inh inactive.
`O=C(NCCCn1ccnc1)c1sc2cccc(F)c2c1Cl` gave HSF1 inhib inactive, STAT3 activator inactive, PERK inh inactive, AHR activator 78.2, Hsp70 act inactive and PolyA inh inactive.
For O=C(Nc1nccs1)c1ncc(Cl)c(Cl)c1Cl the results were HSF1 inhib inactive, AHR activator 47 and PolyA inh inactive.
Screening CCC(C)(C)C1CCC(=NNc2nc3ccccc3[nH]2)CC1 (configuration not stated) returned HSF1 inhib inactive, STAT3 activator inactive, PERK inh inactive, AHR activator 50, Hsp70 act inactive and PolyA inh inactive.
For Nc1nc(NCC2CCCO2)nc(Nc2ccc(F)cc2)c1[N+](=O)[O-] (configuration not stated) the results were HSF1 inhib inactive, STAT3 activator inactive, PERK inh inactive, AHR activator 76, Hsp70 act inactive and PolyA inh inactive.
For CCCCOc1ccc(/C=C/C(=O)N(CC)CC(=O)Nc2ccc3c(c2)OCCO3)cc1OC the results were HSF1 inhib inactive, AHR activator inactive and PolyA inh inactive.
Screening CCCNC(=O)c1ccc(C)c(NC(=O)C2=C(C)OCCS2)c1 returned HSF1 inhib inactive, AHR activator inactive and PolyA inh inactive.
Nc1nc(NCc2ccccc2)nc(Nc2ccc(F)cc2)c1[N+](=O)[O-] was read as HSF1 inhib inactive, STAT3 activator inactive, PERK inh inactive, AHR activator 103, Hsp70 act inactive and PolyA inh inactive.
`COc1ccc(C)cc1NC(=O)c1cnc2scc(C)n2c1=O` gave STAT3 activator inactive, PERK inh inactive and Hsp70 act inactive.
CCOc1ccccc1NC(=O)C(OC(=O)C1CC1)c1ccccc1 (configuration not stated) was read as HSF1 inhib inactive, PERK inh inactive, AHR activator inactive and PolyA inh inactive.
`CCOC(=O)C1CCN(C(=O)COc2cc(C)c(Br)cc2C)CC1` gave HSF1 inhib -62.7, STAT3 activator inactive, PERK inh inactive, AHR activator inactive, Hsp70 act inactive and PolyA inh inactive.
Oc1c(/C=N/Nc2cccc3cccnc23)ccc2ccccc12 was read as HSF1 inhib inactive, STAT3 activator inactive, PERK inh inactive, AHR activator 48.4, Hsp70 act inactive and PolyA inh inactive.
CCOC(=O)C1=C(Cc2ccc(Cl)cc2)C(=O)c2ccccc2C1=O was read as STAT3 activator inactive, PERK inh inactive, AHR activator 86, Hsp70 act inactive and PolyA inh inactive.
